In ChEMBL document CHEMBL4725242, “Discovery of GS-9688 (Selgantolimod) as a Potent and Selective Oral Toll-Like Receptor 8 Agonist for the Treatment of Chronic Hepatitis B” (J Med Chem, 2020):

How the values were obtained:
[1] = Dissociation constant, pKa of the compound; type: physicochemical
[2] = Selectivity index, ratio of CC50 for human MT4 cells to EC50 for TLR8 in human cryopreserved PBMC assessed as induction of IL-12p40 production
[3] = Clearance in rat hepatic microsomes at 2 uM measured up to 60 mins in presence of NADPH generating system by LC-MS/MS analysis; type: ADME, Microsome; details: liver microsomes
[4] = Clearance in dog hepatic microsomes at 2 uM measured up to 60 mins in presence of NADPH generating system by LC-MS/MS analysis; type: ADME, Canis lupus familiaris, Microsome; details: liver microsomes
[5] = Drug metabolism in human hepatocytes assessed as hydroxyl oxidation to the acid; type: ADME, cell-based, Hepatocyte
[6] = Volume of distribution at steady state in Sprague-Dawley rat at 1 mg/kg, iv administered as 30 mins infusion by HPLC-MS analysis; type: ADME, organism-based; details: in vivo, read-out: Vdss
In short: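 30-min intravenous infusion: Sprague Dawley rats 1 mg/kg, beagle dogs 0.25 mg/kg, cynomolgus monkeys 0.1 mg/kg; n = 3 per species, reported as mean ± SD.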

[7] = biological target: T1, Toll-like receptor 7 (Homo sapiens) (UniProt Q9NYK1); experiment: Agonist activity at human TLR7 expressed in HEK293 cells assessed as increase in NF-kappaB activation incubated for 24 hrs by quanti-blue SEAP reporter gene assay; type: cell-based; details: filed as agonist
T1 sequence (whole entry): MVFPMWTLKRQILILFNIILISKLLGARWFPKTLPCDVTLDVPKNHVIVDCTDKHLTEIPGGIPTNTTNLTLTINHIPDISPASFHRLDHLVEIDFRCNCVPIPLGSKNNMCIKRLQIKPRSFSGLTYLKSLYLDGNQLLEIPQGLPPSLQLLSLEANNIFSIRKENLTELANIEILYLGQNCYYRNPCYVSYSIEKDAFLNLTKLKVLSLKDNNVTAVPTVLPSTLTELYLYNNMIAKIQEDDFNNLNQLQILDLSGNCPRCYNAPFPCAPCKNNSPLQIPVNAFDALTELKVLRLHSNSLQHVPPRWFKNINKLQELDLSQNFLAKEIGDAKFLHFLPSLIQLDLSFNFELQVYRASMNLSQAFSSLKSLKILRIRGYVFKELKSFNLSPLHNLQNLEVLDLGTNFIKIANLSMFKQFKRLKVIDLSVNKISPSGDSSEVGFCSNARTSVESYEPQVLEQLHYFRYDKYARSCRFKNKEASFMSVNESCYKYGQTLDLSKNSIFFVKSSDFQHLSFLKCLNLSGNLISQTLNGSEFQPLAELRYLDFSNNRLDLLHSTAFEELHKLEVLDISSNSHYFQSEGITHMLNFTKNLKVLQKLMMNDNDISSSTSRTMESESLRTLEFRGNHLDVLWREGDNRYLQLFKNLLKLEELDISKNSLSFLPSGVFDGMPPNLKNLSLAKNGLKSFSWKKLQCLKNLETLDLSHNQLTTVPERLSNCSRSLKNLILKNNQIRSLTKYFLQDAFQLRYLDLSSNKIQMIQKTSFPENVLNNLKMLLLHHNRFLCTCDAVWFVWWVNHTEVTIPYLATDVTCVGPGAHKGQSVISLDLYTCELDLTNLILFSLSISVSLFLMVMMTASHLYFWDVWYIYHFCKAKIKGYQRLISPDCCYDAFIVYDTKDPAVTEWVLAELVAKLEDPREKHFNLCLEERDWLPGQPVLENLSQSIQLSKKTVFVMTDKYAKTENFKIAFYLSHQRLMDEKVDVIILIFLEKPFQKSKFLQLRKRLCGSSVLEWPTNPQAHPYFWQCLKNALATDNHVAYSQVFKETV
In short: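 HEK293 cells stably expressing individual human TLRs or other innate immune receptors, used as reporter gene assays. Minimum effective concentration defined as the level giving a 3-fold rise over background.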

[8] = Immunomodulatory activity in human primary hepatocytes infected with HBV assessed as stimulation of CD8+T cell response to virus by measuring decrease in HBeAg production treated with media from PBMC stimulated with 10 nM compound for 10 days relative to control; type: functional; parameters: scale not given: the % may be the effect or the level left; details: time 10 day
[9] = Immunomodulatory activity in human primary hepatocytes infected with HBV assessed as stimulation of CD8+T cell response to virus by measuring decrease in HBsAg production treated with media from PBMC stimulated with 10 nM compound for 10 days relative to control; type: functional; parameters: scale not given: the % may be the effect or the level left; details: time 10 day

- pKa [1]: 6.3
- CLhep predicted at 2 µM [3]: 50 mL/min/kg
- CLhep predicted at 2 µM [4]: 28.3 mL/min/kg
- Drug metabolism [5]: Metabolite_Detected
- Vd [6]: 1.1 L/kg
- MEC [7]: 5.2 µM
Compound: CCCC[C@](C)(CO)Nc1nc(N)nc2cc(F)cnc12 [SELGANTOLIMOD]
- Ratio CC50/EC50 [2]: 77
- Activity [8]: >50%
- Activity [9]: >50%
